Measured values: ChEMBL document CHEMBL3259728, “Design, synthesis and biological evaluation of some novel substituted quinazolines as antitumor agents” (2014)

Columns and labels:
Format in all cases: functional
K562 = test: Growth inhibition of human K562 cells at 10 uM after 48 hrs by SRB assay; settings: K562, 48 h, read-out: GI
Method in brief: (§1)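 NCI-60 primary one-dose screen run at the US NCI, with human tumour lines from nine cancer types. Compound added once at 10^-5 M, followed by 48 h incubation. End point was sulforhodamine B protein staining read spectrophotometrically. Result given as percent growth of treated cells against untreated controls, reported as % growth inhibition.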

A549 = test: Growth inhibition of human A549 cells at 10 uM after 48 hrs by SRB assay; settings: A549, 48 h, read-out: GI
Method in brief: (§2)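 NCI primary one-dose screen. A single concentration of 10^-5 M was added to the cell culture, followed by 48 h incubation and an SRB protein-dye endpoint read spectrophotometrically. Results are growth percentage relative to untreated control cells, reported as % growth inhibition.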

M14 = test: Growth inhibition of human M14 cells at 10 uM after 48 hrs by SRB assay; settings: M14, 48 h, read-out: GI; method in brief: as §1
U-251 = test: Growth inhibition of human U251 cells at 10 uM after 48 hrs by SRB assay; settings: U-251, 48 h, read-out: GI; method in brief: as §1
NCI-H460 = test: Growth inhibition of human NCI-H460 cells at 10 uM after 48 hrs by SRB assay; settings: NCI-H460, 48 h, read-out: GI; method in brief: as §1
[1] = Growth inhibition of human UACC257 cells at 10 uM after 48 hrs by SRB assay; settings: UACC-257, 48 h, read-out: GI; method in brief: as §1
A498 = test: Growth inhibition of human A498 cells at 10 uM after 48 hrs by SRB assay; settings: A498, 48 h, read-out: GI; method in brief: as §2
IGROV-1 = test: Growth inhibition of human IGROV1 cells at 10 uM after 48 hrs by SRB assay; settings: IGROV-1, 48 h, read-out: GI; method in brief: as §1
[2] = Growth inhibition of human Hs578T cells at 10 uM after 48 hrs by SRB assay; settings: Hs-578T, read-out: GI; method in brief: as §1
[3] = Growth inhibition of human OVCAR5 cells at 10 uM after 48 hrs by SRB assay; settings: OVCAR-5, 48 h, read-out: GI; method in brief: as §1
SN12C = test: Growth inhibition of human SN12C cells at 10 uM after 48 hrs by SRB assay; settings: read-out: GI; method in brief: as §1
[4] = Growth inhibition of human MOLT4 cells at 10 uM after 48 hrs by SRB assay; settings: MOLT-4, 48 h, read-out: GI; method in brief: as §1
KM12 = test: Growth inhibition of human KM12 cells at 10 uM after 48 hrs by SRB assay; settings: KM12, 48 h, read-out: GI; method in brief: as §1
NCI-H226 = test: Growth inhibition of human NCI-H226 cells at 10 uM after 48 hrs by SRB assay; settings: NCI-H226, 48 h, read-out: GI; method in brief: as §1
HCT-116 = test: Growth inhibition of human HCT116 cells at 10 uM after 48 hrs by SRB assay; settings: HCT-116, 48 h, read-out: GI; method in brief: as §1
Malme-3M = test: Growth inhibition of human MALME-3M cells at 10 uM after 48 hrs by SRB assay; settings: read-out: GI; method in brief: as §1
MDA-MB-435 = test: Growth inhibition of human MDA-MB-435 cells at 10 uM after 48 hrs by SRB assay; settings: MDA-MB-435, 48 h, read-out: GI; method in brief: as §1
[5] = Growth inhibition of human OVCAR8 cells at 10 uM after 48 hrs by SRB assay; settings: OVCAR-8, 48 h, read-out: GI; method in brief: as §1
SK-OV-3 = test: Growth inhibition of human SKOV3 cells at 10 uM after 48 hrs by SRB assay; settings: SK-OV-3, 48 h, read-out: GI; method in brief: as §1
HOP-62 = test: Growth inhibition of human HOP62 cells at 10 uM after 48 hrs by SRB assay; settings: HOP-62, 48 h, read-out: GI; method in brief: as §1
[6] = Growth inhibition of human UACC62 cells at 10 uM after 48 hrs by SRB assay; settings: UACC-62, 48 h, read-out: GI; method in brief: as §1
SNB-75 = test: Growth inhibition of human SNB75 cells at 10 uM after 48 hrs by SRB assay; settings: SNB-75, 48 h, read-out: GI; method in brief: as §1
[7] = Growth inhibition of human BT549 cells at 10 uM after 48 hrs by SRB assay; settings: BT-549, 48 h, read-out: GI; method in brief: as §2
SK-MEL-2 = test: Growth inhibition of human SK-MEL-2 cells at 10 uM after 48 hrs by SRB assay; settings: SK-MEL-2, 48 h, read-out: GI; method in brief: as §1
MDA-MB-468 = test: Growth inhibition of human MDA-MB-468 cells assessed as cell growth at 10 uM after 48 hrs by SRB assay; settings: MDA-MB-468, 48 h, read-out: GI; method in brief: as §1
CAKI-1 = test: Growth inhibition of human CAKI-1 cells at 10 uM after 48 hrs by SRB assay; settings: CAKI-1, 48 h, read-out: GI; method in brief: as §2
SW-620 = test: Growth inhibition of human SW620 cells at 10 uM after 48 hrs by SRB assay; settings: SW-620, 48 h, read-out: GI; method in brief: as §1
[8] = Growth inhibition of human EKVX cells at 10 uM after 48 hrs by SRB assay; settings: read-out: GI; method in brief: as §1
MDA-MB-231 = test: Growth inhibition of human MDA-MB-231 cells at 10 uM after 48 hrs by SRB assay; settings: MDA-MB-231, 48 h, read-out: GI; method in brief: as §1
SNB-19 = test: Growth inhibition of human SNB19 cells at 10 uM after 48 hrs by SRB assay; settings: SNB-19, 48 h, read-out: GI; method in brief: as §1
[9] = Growth inhibition of human OVCAR4 cells at 10 uM after 48 hrs by SRB assay; settings: OVCAR-4, 48 h, read-out: GI; method in brief: as §1
MCF7 = test: Growth inhibition of human MCF7 cells at 10 uM after 48 hrs by SRB assay; settings: MCF7, 48 h, read-out: GI; method in brief: as §1
[10] = Growth inhibition of human LOXIMVI cells at 10 uM after 48 hrs by SRB assay; settings: LOX IMVI, read-out: GI; method in brief: as §1
SF-268 = test: Growth inhibition of human SF268 cells at 10 uM after 48 hrs by SRB assay; settings: SF-268, 48 h, read-out: GI; method in brief: as §1
T47D = test: Growth inhibition of human T47D cells at 10 uM after 48 hrs by SRB assay; settings: read-out: GI; method in brief: as §1
SK-MEL-5 = test: Growth inhibition of human SK-MEL-5 cells at 10 uM after 48 hrs by SRB assay; settings: SK-MEL-5, 48 h, read-out: GI; method in brief: as §1
HT-29 = test: Growth inhibition of human HT-29 cells at 10 uM after 48 hrs by SRB assay; settings: HT-29, 48 h, read-out: GI; method in brief: as §1
DU-145 = test: Growth inhibition of human DU145 cells at 10 uM after 48 hrs by SRB assay; settings: DU-145, 48 h, read-out: GI; method in brief: as §1

Measured: inhibition of growth at 10 µM

Cc1ccc(-c2nc3ccc(Cl)cc3c3nnc(S)n23)cc1
16%: MDA-MB-231
33%: [1]
13%: [4]
11%: K562 | A549 | KM12 | [8]
27%: NCI-H226
12%: SK-MEL-5
19%: A498
15%: CAKI-1
< 10%: all other assays above
